Active and inactive are the calls of the source. The rule behind the calls is not given here.
What was measured:
[1] = molecular target: T1, Orphan methyltransferase M.SssI (Spiroplasma monobiae, UniProt P15840); assay: Competitive inhibition of Spiroplasma sp. MQ1 SssI methyltransferase using pUC18 as substrate measured for 10 mins by Dixon plot analysis
Summary of the method: (§1)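 M.SssI reaction in 10 mM Tris-HCl pH 7.9 with 50 mM NaCl, 10 mM DTT, 2 mM [3H]CH3-SAM, 1 U enzyme and pUC18 plasmid (0.1, 0.5 or 1 µg). Run at 37 °C for 1, 3, 5 and 10 min with inhibitor present to get initial rates V0 (nM/min). Ki taken from Dixon plot. Reactions repeated twice.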

[2] = molecular target: T2, DNA (cytosine-5)-methyltransferase 1 (Homo sapiens, UniProt P26358); assay: Inhibition of DNMT1 in human HeLa cell nuclear extract assessed as methylated substrate level at 10 uM by ELISA
Summary of the method: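 HeLa nuclear extract (cells grown to 80% confluency; protein by Bradford) with hemimethylated DNA substrate, incubated 1 h with or without inhibitor. Methylated product detected by ELISA with anti-5-methylcytosine antibody, colorimetric read-out at 450 nm. Each experiment repeated twice.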

[3] = molecular target: T2, DNA (cytosine-5)-methyltransferase 1; assay: Inhibition of DNMT1 in human HeLa cell nuclear extract assessed as methylated substrate level at 100 uM by ELISA
[4] = molecular target: T1, Orphan methyltransferase M.SssI; assay: Inhibition of Spiroplasma sp. MQ1 SssI methyltransferase-mediated DNA cytosine methylation using pUC18 as substrate and [3H]CH3-SAM measured up to 10 mins
Summary of the method: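 Tritium-incorporation assay with SssI methyltransferase, pUC18 plasmid (0.1–1 µg) and 2 mM [3H]CH3-SAM. Buffer is 10 mM Tris-HCl pH 7.9, 50 mM NaCl, 10 mM DTT. Sampled at 1, 3, 5 and 10 min at 37 °C to give initial velocity V0. Reactions done twice.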

[5] = molecular target: T2, DNA (cytosine-5)-methyltransferase 1; assay: Inhibition of DNMT1 in human HeLa cell nuclear extract assessed as methylated substrate level by ELISA
HeLa = assay: Inhibition of DNA methylation in human HeLa cells assessed as reduction of 5-methylcytosine level using [gamma-32P]ATP after 72 hrs; type: functional, cell-based
Summary of the method: (§2)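 HeLa (RPMI-1640) and HEK293 (DMEM) cells, medium with 10% FBS, antibiotics and vitamin mix. Seeded at 1.25 × 10⁵ per well and exposed 72 h at 37 °C, 5% CO2 to 1, 10 or 100 µM. DNA digested with micrococcal nuclease and spleen phosphodiesterase, then 5'-labelled with [γ-32P]ATP and T4 polynucleotide kinase. 3'-phosphate removed with nuclease P1. Nucleotides resolved by 2D cellulose TLC. Methylation given as m5C/(m5C+dC+dT) × 100.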

HEK293 = assay: Inhibition of DNA methylation in human HEK293 cells assessed as reduction of 5-methylcytosine level using [gamma-32P]ATP after 72 hrs; type: cell-based; settings: HEK293, 72 h; summary of the method: as §2
[6] = molecular target: T2, DNA (cytosine-5)-methyltransferase 1; assay: Inhibition of DNMT1 in human HeLa cells assessed as 2'-deoxyadenosine phosphate level by two-dimensional thin layer chromatography analysis; type: cell-based; settings: in the assay text read “5-methylcytosine level” for “2'-deoxyadenosine phosphate level”; summary of the method: as §2
[7] = molecular target: T2, DNA (cytosine-5)-methyltransferase 1; assay: Inhibition of DNMT1 in human HeLa cells assessed as 5-methyl-2'-deoxycytosine phosphate level by two-dimensional thin layer chromatography analysis; type: cell-based; summary of the method: as §2
[8] = molecular target: T2, DNA (cytosine-5)-methyltransferase 1; assay: Inhibition of DNMT1 in human HeLa cells assessed as 2'-deoxycytosine phosphate level by two-dimensional thin layer chromatography analysis; type: cell-based; summary of the method: as §2
[9] = molecular target: T2, DNA (cytosine-5)-methyltransferase 1; assay: Inhibition of DNMT1 in human HeLa cells assessed as 2'-deoxytymidine phosphate level by two-dimensional thin layer chromatography analysis; type: cell-based; summary of the method: as §2
[10] = molecular target: T2, DNA (cytosine-5)-methyltransferase 1; assay: Inhibition of DNMT1 in human HeLa cells assessed as 2'-deoxyguanosine phosphate level by two-dimensional thin layer chromatography analysis; type: cell-based; summary of the method: as §2
[11] = molecular target: T1, Orphan methyltransferase M.SssI; assay: Uncompetitive inhibition of Spiroplasma sp. MQ1 SssI methyltransferase using pUC18 as substrate measured for 10 mins by Cornish-Bowden's plot analysis
Summary of the method: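 M.SssI reaction in 10 mM Tris-HCl pH 7.9 with 50 mM NaCl, 10 mM DTT, 2 mM [3H]CH3-SAM, 1 U enzyme and pUC18 (0.1, 0.5 or 1 µg). Run at 37 °C for 1–10 min to get V0. Ki' obtained by Cornish-Bowden method, plotting S/V against inhibitor concentration. Duplicates.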

[12] = molecular target: T1, Orphan methyltransferase M.SssI; assay: Non-competitive inhibition of Spiroplasma sp. MQ1 SssI methyltransferase using pUC18 as substrate measured for 10 mins by Dixon plot analysis; summary of the method: as §1

T1 sequence (P15840 whole entry): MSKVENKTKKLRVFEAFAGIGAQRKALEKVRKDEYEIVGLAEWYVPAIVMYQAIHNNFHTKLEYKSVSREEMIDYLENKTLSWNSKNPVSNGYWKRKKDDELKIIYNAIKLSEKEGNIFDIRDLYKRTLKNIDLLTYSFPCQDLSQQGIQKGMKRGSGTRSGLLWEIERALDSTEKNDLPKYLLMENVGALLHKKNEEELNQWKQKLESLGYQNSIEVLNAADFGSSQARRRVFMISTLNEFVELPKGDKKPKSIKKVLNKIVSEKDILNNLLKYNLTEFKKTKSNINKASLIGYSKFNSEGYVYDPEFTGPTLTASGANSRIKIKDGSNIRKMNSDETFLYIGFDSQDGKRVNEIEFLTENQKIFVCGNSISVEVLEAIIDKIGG
T2 sequence (P26358 whole entry): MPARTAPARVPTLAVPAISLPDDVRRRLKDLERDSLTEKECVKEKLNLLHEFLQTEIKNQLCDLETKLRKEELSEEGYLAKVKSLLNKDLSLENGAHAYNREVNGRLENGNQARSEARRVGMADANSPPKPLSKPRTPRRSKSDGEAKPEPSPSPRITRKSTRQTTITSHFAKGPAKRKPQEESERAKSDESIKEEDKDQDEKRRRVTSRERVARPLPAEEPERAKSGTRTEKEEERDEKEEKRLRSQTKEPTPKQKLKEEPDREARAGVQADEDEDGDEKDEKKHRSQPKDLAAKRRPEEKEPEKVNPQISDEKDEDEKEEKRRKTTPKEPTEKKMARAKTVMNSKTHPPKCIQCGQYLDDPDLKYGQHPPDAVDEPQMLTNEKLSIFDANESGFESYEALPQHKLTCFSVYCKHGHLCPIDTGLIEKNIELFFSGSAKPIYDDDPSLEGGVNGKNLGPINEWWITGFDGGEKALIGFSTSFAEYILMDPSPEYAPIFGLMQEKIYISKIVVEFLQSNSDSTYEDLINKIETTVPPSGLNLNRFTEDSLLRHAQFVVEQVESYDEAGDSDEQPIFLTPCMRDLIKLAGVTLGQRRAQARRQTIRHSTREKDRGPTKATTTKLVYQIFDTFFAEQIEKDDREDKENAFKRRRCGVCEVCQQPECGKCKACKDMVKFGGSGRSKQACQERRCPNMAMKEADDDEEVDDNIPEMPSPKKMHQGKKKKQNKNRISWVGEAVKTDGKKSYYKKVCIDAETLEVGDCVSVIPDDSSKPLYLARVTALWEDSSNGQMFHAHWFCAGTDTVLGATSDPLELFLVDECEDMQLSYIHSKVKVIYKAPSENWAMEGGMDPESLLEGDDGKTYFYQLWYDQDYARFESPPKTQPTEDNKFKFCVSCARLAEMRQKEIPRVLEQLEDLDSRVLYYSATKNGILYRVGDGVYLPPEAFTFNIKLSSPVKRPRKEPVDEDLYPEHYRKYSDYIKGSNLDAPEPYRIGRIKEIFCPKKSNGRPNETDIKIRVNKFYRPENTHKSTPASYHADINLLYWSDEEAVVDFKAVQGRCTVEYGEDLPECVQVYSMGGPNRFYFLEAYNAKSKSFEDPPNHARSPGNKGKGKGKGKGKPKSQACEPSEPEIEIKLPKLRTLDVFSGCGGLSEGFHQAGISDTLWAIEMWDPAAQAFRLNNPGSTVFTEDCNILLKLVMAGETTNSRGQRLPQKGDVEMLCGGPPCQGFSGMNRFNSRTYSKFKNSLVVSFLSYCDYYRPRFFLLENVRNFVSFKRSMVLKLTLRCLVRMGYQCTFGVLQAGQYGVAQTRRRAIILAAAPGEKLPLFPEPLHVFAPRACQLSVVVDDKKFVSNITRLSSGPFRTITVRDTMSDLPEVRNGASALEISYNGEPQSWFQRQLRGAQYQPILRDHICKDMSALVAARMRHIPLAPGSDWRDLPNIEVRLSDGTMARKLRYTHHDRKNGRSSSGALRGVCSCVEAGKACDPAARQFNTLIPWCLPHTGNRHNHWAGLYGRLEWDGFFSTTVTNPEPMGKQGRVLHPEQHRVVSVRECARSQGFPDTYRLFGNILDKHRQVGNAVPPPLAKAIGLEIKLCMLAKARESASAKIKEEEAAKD

Compound: O=C(O[C@@H]1Cc2c(O)cc(O)cc2O[C@@H]1c1cc(O)c(O)c(O)c1)c1cc(O)c(O)c(O)c1 [EPIGALOCATECHIN GALLATE]
- Ki [1]: 0.028 µM
- inhibition [2]: 42%

Compound: O=C(O)[C@H](Cc1c[nH]c2ccccc12)N1C(=O)c2ccccc2C1=O
- Ki [1]: 0.23 µM
- inhibition [3]: 11%

Compound: Cc1ccc(S(=O)(=O)Nc2cc[nH]c(=O)n2)cc1
- Ki [1]: 550 µM

Compound: O=C1N=C(NCc2ccco2)NCN1
- IC50 [4]: 2.73 µM
- Ki [1]: 0.7 µM
- IC50 [5]: 22 µM
- inhibition [5]: Dose-dependent effect
- inhibition [2]: 55%
- IC50 (HeLa): 26 µM
- IC50 (HEK293): 75 µM
- inhibition [6]: Active
- inhibition [7]: Active
- inhibition [8]: Active
- inhibition [9]: Active
- inhibition [10]: Active

Compound: C/C=N/c1cc[nH]c(=O)n1
- Ki [11]: 5600 µM

Compound: Cc1ccc(CNc2cc[nH]c(=O)n2)cc1
- Ki [1]: 26 µM

Compound: Cc1c[nH]c(=O)nc1NCc1ccco1
- Ki [1]: 15 µM
- IC50 (HeLa): 88 µM
- IC50 (HEK293): > 100 µM

Compound: O=Cc1cnc(=O)[nH]c1NCc1ccccc1
- Ki [1]: 35 µM

Compound: CCNc1cc[nH]c(=O)n1
- Ki [11]: 6000 µM

Compound: Cc1cn([C@H]2C[C@H](O)[C@@H](CO)O2)c(=O)nc1NCc1ccco1
- Ki [1]: 250 µM

Compound: CC(=O)OCc1c[nH]c(=O)nc1NCc1ccco1
- Ki [1]: 50 µM

Compound: O=c1nc(NCc2ccccc2[N+](=O)[O-])cc[nH]1
- Ki [12]: 6400 µM

Compound: CCCCNc1ccnc(=O)[nH]1
- Ki [11]: 1000 µM

Compound: CCCCNCc1c[nH]c(=O)nc1NCc1ccco1
- Ki [1]: 960 µM

Compound: O=c1nc(NCc2ccc(CO)o2)cc[nH]1
- Ki [1]: 700 µM

Compound: O=c1nc(NCc2cccnc2)cc[nH]1
- Ki [1]: 400 µM

Compound: O=c1nc(NCc2ccccc2)c(CO)c[nH]1
- Ki [1]: 135 µM

Compound: O=C1N=C(NCc2ccccc2)NCN1
- Ki [1]: 20 µM

Compound: O=Cc1c[nH]c(=O)nc1NCc1ccco1
- Ki [1]: 83 µM

Compound: O=c1ncc(CS(=O)(=O)O)c(NCc2ccco2)[nH]1
- Ki [1]: 112 µM

Compound: O=c1nc(NCc2ccco2)c(CO)c[nH]1
- Ki [1]: 440 µM

Compound: O=c1nc(NCc2ccco2)cc[nH]1
- Ki [1]: 70 µM

Compound: CCC/C=N/c1cc[nH]c(=O)n1
- Ki [11]: 800 µM

Compound: Cc1c[nH]c(=O)nc1NCc1ccccc1
- Ki [1]: 3.6 µM

Compound: O=c1nc(NCc2ccccc2)cc[nH]1
- Ki [1]: 10 µM
- IC50 (HeLa): 31 µM
- IC50 (HEK293): > 100 µM
- inhibition [6]: Active
- inhibition [7]: Active
- inhibition [8]: Active
- inhibition [9]: Active
- inhibition [10]: Active

Compound: O=c1nc(NCc2ccco2)ccn1[C@H]1C[C@H](O)[C@@H](CO)O1
- Ki [1]: 170 µM

Compound: Nc1nc[nH]c(=O)n1
- Ki [1]: 5500 µM

Compound: CC(=O)OCc1c[nH]c(=O)nc1NCc1ccccc1
- Ki [1]: 23 µM

Compound: O=c1ncc(CS(=O)(=O)O)c(NCc2ccccc2)[nH]1
- Ki [1]: 33 µM

Compound: CC/C=N/c1cc[nH]c(=O)n1
- Ki [11]: 3400 µM

Reference: ChEMBL document CHEMBL2062450, “New cytosine derivatives as inhibitors of DNA methylation” (Eur J Med Chem, 2012)
